Published values pooled from the literature.
Protocols differ between the studies behind these lines.
PIK3C2B: Phosphatidylinositol 4-phosphate 3-kinase C2 domain-containing subunit beta (PIK3C2B, Homo sapiens, UniProt O00750)
KDM1A: Lysine-specific histone demethylase 1A (KDM1A, Homo sapiens, UniProt O60341)
TRIM24: Transcription intermediary factor 1-alpha (TRIM24, Homo sapiens, UniProt O15164)

SMILES	target	effect on	mode	method	concentration	measurement	value
Cc1ccc(C(=O)Nc2ccc(CN3CCN(C)CC3)c(C(F)(F)F)c2)cc1C#Cc1cnc2cccnn12	PIK3C2B	enzyme activity	inhibitor		23.5 nM	remaining activity	90%
COc1ccc([C@H]2c3[nH]c4ccccc4c3C[C@@H]3C(=O)N(C(C)(C)C)C(=O)N23)cc1OC	cGMP-specific 3',5'-cyclic phosphodiesterase (PDE5A, Homo sapiens, UniProt O76074)	enzyme activity	inhibitor	FP	50 µM	inhibition	52%
CN1CCN(C(=O)[C@H](CCCN[C@@H]2C[C@H]2c2ccc(F)cc2)NC(=O)c2ccc(-n3ccnn3)cc2)CC1	KDM1A	enzyme activity	inhibitor			kinact	0.018 s⁻¹
COc1cc(Cl)c(C(=O)N[C@@H](CN[C@H]2CC[C@@H](N)CC2)Cc2ccc(C#N)cc2)cc1-c1ccc(CN[C@H](C)c2ccc(C)cc2)o1	Testis-specific serine/threonine-protein kinase 4 (TSSK4, Homo sapiens, UniProt Q6SA08)	enzyme activity	inhibitor		1 µM	remaining activity	98%
CC(=O)N[C@H](C(=O)N[C@H](C(=O)N[C@@H](Cc1ccccc1)C(=O)N[C@H](C(=O)N[C@@H](CO)C(=O)N[C@@H](Cc1c[nH]c2ccccc12)C(=O)N[C@@H](CCC(=O)O)C(=O)N[C@@H](CCC(=O)O)C(=O)N[C@@H](Cc1ccc(O)cc1)C(=O)N[C@@H](CC(C)C)C(=O)N[C@@H](CC(=O)O)C(=O)N[C@@H](Cc1c[nH]c2ccccc12)C(=O)N[C@H](C(N)=O)C(C)C)[C@@H](C)O)C(C)C)[C@@H](C)O	Proprotein convertase subtilisin/kexin type 9 (PCSK9, Homo sapiens, UniProt Q8NBP7)	binding		SPR		koff	0.173 s⁻¹
NS(=O)(=O)c1ccc(Nc2nc(-c3ccc(F)cc3)c3ccccc3n2)cc1	ATPase family AAA domain-containing protein 2B (ATAD2B, Homo sapiens, UniProt Q9ULI0)	binding		competition with immobilised ligand	1 µM	remaining binding	76%
O=C(c1ccc(F)cc1)N(Cc1ccccc1)C1CCCCC1	Endothelin-1 receptor (EDNRA, Homo sapiens, UniProt P25101)	cell-free assay			10 µM	inhibition	0%
Oc1ccc(-c2nc(-c3ccncc3)c(-c3ccc(F)cc3)[nH]2)cc1	TRIM24	thermal stability		DSF	10 µM	ΔTm	-0.23 °C
O=C(O)c1ccc(CN2CCC(CN[C@@H]3C[C@H]3c3ccccc3)CC2)cc1	KDM1A	enzyme activity	inhibitor			kinact	0.013 s⁻¹
Cc1cnc(Nc2ccc(OCCN3CCCC3)cc2)nc1Nc1cccc(S(=O)(=O)NC(C)(C)C)c1	Bromodomain-containing protein 3, BD2 (BRD3, Homo sapiens, UniProt Q15059)	thermal stability		DSF	10 µM	ΔTm	3.4 °C
Cc1cc2c(cc1N1C(=O)c3cccc4c(Cl)ccc(c34)C1=O)n(C)c(=O)n2C	SP140L (Homo sapiens, UniProt Q9H930)	thermal stability		DSF	10 µM	ΔTm	-1.4 °C
C[S+]([O-])c1ccc(-c2nc(-c3ccncc3)c(-c3ccc(F)cc3)[nH]2)cc1 (stereo not shown)	TRIM24	thermal stability		DSF	10 µM	ΔTm	1.4 °C
Nc1ncnc2occ(-c3ccc(NC(=O)Nc4cc(C(F)(F)F)ccc4F)cc3)c12	PIK3C2B	enzyme activity	inhibitor		20 µM	remaining activity	99%
